# Assay results from ChEMBL document CHEMBL4376859, “Prodrugs for nitroreductase-based cancer therapy-3: Antitumor activity of the novel dinitroaniline prodrugs/Ssap-NtrB enzyme suicide gene system: Synthesis, in vitro and in silico evaluation in prostate cancer” (Eur J Med Chem, 2020).
# Active and inactive are the calls of the source. The rule behind the calls is not given here.
# Assays:
# [1] = molecular target: T1, Oxygen-insensitive NAD(P)H nitroreductase (Escherichia coli K-12, UniProt P38489); test: Substrate activity at Escherichia coli nitroreductase nfsB assessed as ratio of Kcat/Km using NADH as cofactor in Tris-Cl buffer at pH 7.5 by spectrophotometric method based Michaelis-Menten plot analysis relative to CB1954/NfsB; type: ADME
# T1 sequence (P38489 whole entry): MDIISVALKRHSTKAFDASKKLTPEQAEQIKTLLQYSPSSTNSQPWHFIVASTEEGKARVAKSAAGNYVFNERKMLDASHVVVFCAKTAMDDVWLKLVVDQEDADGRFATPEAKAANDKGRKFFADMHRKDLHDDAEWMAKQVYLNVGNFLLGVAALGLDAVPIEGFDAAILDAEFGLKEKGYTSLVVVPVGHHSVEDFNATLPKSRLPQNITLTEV
# [2] = Substrate activity at Escherichia coli nitroreductase nfsA assessed as Kcat using NADPH as cofactor in Tris-Cl buffer at pH 7.5 by spectrophotometric method; type: ADME
# nitroreductase nfsA = test: Substrate activity at Escherichia coli nitroreductase nfsA assessed as Km using NADPH as cofactor in Tris-Cl buffer at pH 7.5 by spectrophotometry based Michaelis-Menten plot analysis; type: ADME; details: Escherichia coli nitroreductase nfsA enzyme
# [3] = Substrate activity at Escherichia coli nitroreductase nfsA assessed as ratio of Kcat/Km using NADPH as cofactor in Tris-Cl buffer at pH 7.5 by spectrophotometry based Michaelis-Menten plot analysis; type: ADME
# [4] = Substrate activity at Escherichia coli nitroreductase nfsA assessed as ratio of Kcat/Km using NADPH as cofactor in Tris-Cl buffer at pH 7.5 by spectrophotometric method based Michaelis-Menten plot analysis relative to CB1954/NfsB
# [5] = molecular target: T1, Oxygen-insensitive NAD(P)H nitroreductase; test: Substrate activity at Escherichia coli nitroreductase nfsB assessed as ratio of Kcat/Km using NADH as cofactor in Tris-Cl buffer at pH 7.5 by spectrophotometric method based Michaelis-Menten plot analysis; type: ADME
# [6] = molecular target: T1, Oxygen-insensitive NAD(P)H nitroreductase; test: Substrate activity at Escherichia coli nitroreductase nfsB assessed as Km using NADH as cofactor in Tris-Cl buffer at pH 7.5 by spectrophotometric method based Michaelis-Menten plot analysis; type: ADME
# [7] = molecular target: T1, Oxygen-insensitive NAD(P)H nitroreductase; test: Substrate activity at Escherichia coli nitroreductase nfsB assessed as Kcat using NADH as cofactor in Tris-Cl buffer at pH 7.5 by spectrophotometric method; type: ADME
# Putative nitroreductase [8] = molecular target: T2, Putative nitroreductase (Staphylococcus saprophyticus subsp. saprophyticus (strain ATCC 15305 / DSM20229 / NCIMB 8711 / NCTC 7292 / S-41), UniProt Q4A0P1); test: Binding affinity to Staphylococcus saprophyticus nitroreductase NtrB
# T2 sequence (Q4A0P1 whole entry): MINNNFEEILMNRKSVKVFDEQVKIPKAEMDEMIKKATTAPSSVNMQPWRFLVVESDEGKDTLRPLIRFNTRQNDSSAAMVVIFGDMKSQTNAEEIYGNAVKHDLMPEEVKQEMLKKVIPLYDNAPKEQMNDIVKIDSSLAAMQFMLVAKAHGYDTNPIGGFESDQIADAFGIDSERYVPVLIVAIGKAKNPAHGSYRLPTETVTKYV
# Putative nitroreductase [9] = molecular target: T2, Putative nitroreductase; test: Substrate activity at Staphylococcus saprophyticus nitroreductase NtrB assessed as Kcat using NADPH as cofactor in Tris-Cl buffer at pH 7.5 incubated for 30 mins by HPLC analysis; type: ADME; details: pH 7.5, 0.5 h
# [10] = molecular target: T1, Oxygen-insensitive NAD(P)H nitroreductase; test: Substrate activity at Escherichia coli nitroreductase nfsB assessed as ratio of Kcat/Km upto 1 mM using NADH as cofactor in sodium phosphate buffer at pH 7.5 incubated for 5 mins by RP-HPLC relative to CB1954/NfsB; type: ADME; details: pH 7.5, 5 min
# Putative nitroreductase [11] = molecular target: T2, Putative nitroreductase; test: Substrate activity at Staphylococcus saprophyticus nitroreductase NtrB assessed as ratio of Kcat/Km using NADPH as cofactor in Tris-Cl buffer at pH 7.5 incubated for 30 mins by HPLC analysis relative to CB1954/NfsB; type: ADME; details: pH 7.5, 0.5 h
# [12] = molecular target: T1, Oxygen-insensitive NAD(P)H nitroreductase; test: Substrate activity at Escherichia coli nitroreductase nfsB assessed as ratio of Kcat/Km upto 1 mM using NADH as cofactor in sodium phosphate buffer at pH 7.5 incubated for 5 mins by RP-HPLC; type: ADME; details: pH 7.5, 5 min
# Putative nitroreductase [13] = molecular target: T2, Putative nitroreductase; test: Substrate activity at Staphylococcus saprophyticus nitroreductase NtrB assessed as ratio of Kcat/Km using NADPH as cofactor in Tris-Cl buffer at pH 7.5 incubated for 30 mins by HPLC analysis; type: ADME; details: pH 7.5, 0.5 h
# [14] = molecular target: T1, Oxygen-insensitive NAD(P)H nitroreductase; test: Substrate activity at Escherichia coli nitroreductase nfsB assessed as Kcat upto 1 mM using NADH as cofactor in sodium phosphate buffer at pH 7.5 incubated for 5 mins by RP-HPLC; type: ADME; details: pH 7.5, 5 min
# Putative nitroreductase [15] = molecular target: T2, Putative nitroreductase; test: Substrate activity at Staphylococcus saprophyticus nitroreductase NtrB assessed as Kcat/Km using NADPH as cofactor in Tris-Cl buffer at pH 7.5 by HPLC analysis relative to CB1954/NfsB; type: ADME
# [16] = Cytotoxicity against human HUVEC cells assessed as cell viability at 9 to 150 uM after 48 hrs by MTT assay relative to control; type: cell-based; details: read-out: Activity
# In short: (§1)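 Hep3B hepatoma, PC-3 prostate cancer and HUVEC (healthy control) cells were exposed to nitro compounds at 150, 75, 38, 19 and 9 µM for 24 h and 48 h. Viability was read by MTT assay, and IC50 values were derived from the growth inhibition curves.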
# PC-3 [17] = test: Cytotoxicity against human PC3 cells assessed as cell viability at 9 to 150 uM after 24 hrs by MTT assay relative to control; type: functional; in short: as §1
# PC-3 [18] = test: Cytotoxicity against human PC3 cells assessed as cell viability at 9 to 150 uM after 48 hrs by MTT assay relative to control; type: functional; in short: as §1
# Hep 3B2 [19] = test: Cytotoxicity against human Hep3B cells assessed as cell viability at 9 to 150 uM after 24 hrs by MTT assay relative to control; type: functional; in short: as §1
# Hep 3B2 [20] = test: Cytotoxicity against human Hep3B cells assessed as cell viability at 9 to 150 uM after 48 hrs by MTT assay relative to control; type: functional; in short: as §1
# PC-3 [21] = test: Cytotoxicity against human PC3 cells […] Staphylococcus saprophyticus nitroreductase NtrB assessed as reduction in cell viability in presence of NADH as cofactor after 48 hrs by SRB assay; type: functional, cell-based; details: PC-3, 48 h
# In short: (§2)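 Compounds were reduced outside the cells by purified His-tag (Ni column) Ssap-NtrB. The reaction mix held 600 µM NADH and compound (150, 39, 9 µM, or 180, 18, 1.8 nM) and was applied to PC-3 cells. Controls were compound alone in 25 mM Tris/HCl pH 7.5, and enzyme alone at 31 µg/mL. After 48 h, SRB absorbance was read at 492 nm and converted to % viability.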
# [22] = Cytotoxicity against human HUVEC cells assessed as cell viability at 9 to 150 uM after 24 hrs by MTT assay relative to control; type: cell-based; details: read-out: Activity; in short: as §1
# Putative nitroreductase [23] = molecular target: T2, Putative nitroreductase; test: Substrate activity at Staphylococcus saprophyticus nitroreductase expressed in Escherichia coli BL21 (DE3) assessed as retention time by HPLC analysis; type: ADME
# PC-3 [24] = test: Cytotoxicity against human PC3 cells assessed as reduction in cell viability after 48 hrs by SRB assay; type: functional, cell-based; in short: as §2
# Nitroreductase = molecular target: T3, Nitroreductase (Bacillus amyloliquefaciens, UniProt Q8VSR5); test: Substrate activity at Bacillus amyloliquefaciens nitroreductase ywrO assessed as ratio of Kcat/Km using NADPH as cofactor in sodium phosphate buffer at pH 7.5 by HPLC analysis relative to CB1954/NfsB; type: ADME
# T3 sequence (Q8VSR5 whole entry): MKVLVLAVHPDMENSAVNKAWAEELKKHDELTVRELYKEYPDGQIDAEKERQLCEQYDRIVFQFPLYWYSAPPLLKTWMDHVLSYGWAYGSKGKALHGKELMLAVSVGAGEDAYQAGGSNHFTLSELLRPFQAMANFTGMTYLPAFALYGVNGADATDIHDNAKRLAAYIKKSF
# Putative nitroreductase [25] = molecular target: T2, Putative nitroreductase; test: Substrate activity at Staphylococcus saprophyticus nitroreductase NtrB assessed as Km using NADPH as cofactor in Tris-Cl buffer at pH 7.5 incubated for 30 mins by HPLC analysis; type: ADME; details: pH 7.5, 0.5 h
compound,measurement,setting,value
CS(=O)(=O)OCCN(CCBr)c1c(C(=O)NCCO)cc([N+](=O)[O-])cc1[N+](=O)[O-],fold change (FC),[1],2.32
same,Kcat,[2],12 s⁻¹
same,Km,nitroreductase nfsA,100 µM
same,Kcat/Km,[3],120000 s⁻¹ M⁻¹
same,fold change (FC),[4],21.43
same,Kcat/Km,[5],13000 s⁻¹ M⁻¹
same,Km,[6],4.5 mM
same,Kcat,[7],60 s⁻¹
NC(=O)c1cc(N(CCCl)CCCl)c([N+](=O)[O-])cc1[N+](=O)[O-],Ki,Putative nitroreductase [8],7.28 µM
same,Kcat,Putative nitroreductase [9],0.8 s⁻¹
same,fold change (FC),[10],1.89
same,fold change (FC),Putative nitroreductase [11],1.67
same,Kcat/Km,[12],10560 s⁻¹ M⁻¹
same,Kcat/Km,Putative nitroreductase [13],9350 s⁻¹ M⁻¹
same,Kcat,[14],26.4 s⁻¹
O=[N+]([O-])c1ccc(Nc2ccc3ccccc3c2)c([N+](=O)[O-])c1,fold change (FC),Putative nitroreductase [15],1.48
same,"viability at 48 h, up to 150 µM",[16],> 80%
same,Activity,PC-3 [17],51 - 80%
same,Activity,PC-3 [18],>80%
same,Activity,Hep 3B2 [19],51 - 80%
same,Activity,Hep 3B2 [20],51 - 80%
same,IC50,PC-3 [21],5070 nM
same,"viability at 24 h, up to 150 µM",[22],> 80%
same,Retention_time,Putative nitroreductase [23],20.13 min
same,Activity,PC-3 [24],inactive
NC(=O)c1cc(N2CC2)c([N+](=O)[O-])cc1[N+](=O)[O-] [TRETAZICAR],fold change (FC),[1],1
same,Kcat,[2],16 s⁻¹
same,"viability at 48 h, up to 150 µM",[16],> 80%
same,Activity,PC-3 [17],>80%
same,Activity,PC-3 [18],>80%
same,fold change (FC),Nitroreductase,2.37
same,Ki,Putative nitroreductase [8],5.96 µM
same,Activity,Hep 3B2 [19],>80%
same,Kcat,Putative nitroreductase [9],2.26 s⁻¹
same,Km,nitroreductase nfsA,220 µM
same,Activity,Hep 3B2 [20],>80%
same,Km,Putative nitroreductase [25],1.07 mM
same,IC50,PC-3 [21],1.79 nM
same,"viability at 24 h, up to 150 µM",[22],> 80%
same,fold change (FC),Putative nitroreductase [11],0.38
same,Kcat/Km,[3],73000 s⁻¹ M⁻¹
same,fold change (FC),[4],13.04
same,Activity,PC-3 [24],inactive
same,Kcat/Km,[5],5600 s⁻¹ M⁻¹
same,Kcat/Km,Putative nitroreductase [13],2120 s⁻¹ M⁻¹
same,Km,[6],11 mM
same,Kcat,[7],62 s⁻¹
